Consider 7 compounds from ChEMBL document CHEMBL4033697, “Synthesis of methanesulphonamido-benzimidazole derivatives as gastro-sparing antiinflammatory agents with antioxidant effect” (Bioorg Med Chem Lett, 2017).

Where only a bound is given, the exact number is not on record here.

Data set [1] concerns Rattus norvegicus. The data set can be described thus: Ulcerogenicity in rat model of carrageenan-induced paw edema assessed as diameter of lesion in gastric wall at 25 mg/kg, po measured after 5 hrs. In kind it is toxicity, organism-based. To be noted: in vivo. The method in brief: (§1)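 After oral dosing in 0.5% CMC in the carrageenan paw model, rats were killed by cervical dislocation. Stomachs were inflated with 2% formalin, immersed 10 min to fix, and opened along the greater curvature. Longest lesion diameters were summed as a total lesion score (mm) per animal and averaged per group. Rofecoxib served as negative control and indomethacin as positive control.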

The test system of data set [2] is Rattus norvegicus. The experiment in a line: Anti-inflammatory activity in po dosed rat assessed as reduction in carrageenan-induced paw edema measured after 5 hrs by plethysmographic method. In kind it is functional. The essentials: (§2)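 Rats; carrageenan in 0.9% saline injected into paw; compound suspended in 0.5% w/v CMC given orally 30 min after carrageenan, three graded doses per compound. Paw volume by plethysmograph before and at intervals after treatment; values at 5 h. % reduction in edema = (1 − Vt/Vc) × 100 versus carrageenan control; ED50 from the three graded doses; one-way ANOVA.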
A general note: Carrageenan injected into the paw causes an acute inflammation.

Data set [3] relates to Rattus norvegicus. The experiment in a line: Ulcerogenicity in rat model of carrageenan-induced paw edema assessed as diameter of lesion in gastric wall at 75 mg/kg, po measured after 5 hrs. In kind it is toxicity, organism-based. To be noted: in vivo. The essentials: as §1
Data set [4] is described as follows: Antioxidant activity of the compound in phosphate buffer at pH 6.6 assessed as potassium ferric cyanide ion reducing activity after 20 mins by spectrophotometric method. In kind it is functional. The essentials: (§3)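 Methanolic sample (1.0–50.0 […], units as printed) mixed with 0.2 M phosphate buffer pH 6.6 and 1% K3Fe(CN)6, 50 °C for 20 min; cooled, 10% TCA added, aliquot diluted with water plus 0.1% FeCl3, 10 min stand. A700 read against a methanol control; triplicate. Reducing power (%) = [(Atest − Acontrol)/Atest] × 100; EC50 derived; ascorbic acid standard.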

Data set [5] relates to Rattus norvegicus. The data set can be described thus: Anti-inflammatory activity in rat assessed as reduction in carrageenan-induced paw edema at 75 mg/kg, po measured after 5 hrs by plethysmographic method relative to control. It is filed as functional. Further details: scale not given: the % may be the effect or the level left. The essentials:
as §2

Data set [6] can be described thus: Antioxidant activity of the compound in phosphate buffer at pH 6.6 assessed as potassium ferric cyanide ion reducing activity at 50 umol/ml after 20 mins by spectrophotometric method relative to control. In kind it is functional. Further details: scale not given: the % may be the effect or the level left. The method in brief: as §3
A short description of data set [7]: Antioxidant activity of the compound in phosphate buffer at pH 6.6 assessed as potassium ferric cyanide ion reducing activity at 1 umol/ml after 20 mins by spectrophotometric method relative to control. It is filed as functional. Further details: scale not given: the % may be the effect or the level left. The method in brief: as §3
The nature of data set [8]: Antioxidant activity of the compound in phosphate buffer at pH 6.6 assessed as potassium ferric cyanide ion reducing activity at 25 umol/ml after 20 mins by spectrophotometric method relative to control. It is filed as functional. Further details: scale not given: the % may be the effect or the level left. The essentials:
as §3

The nature of data set [9]: Antioxidant activity of the compound in phosphate buffer at pH 6.6 assessed as potassium ferric cyanide ion reducing activity at 5 umol/ml after 20 mins by spectrophotometric method relative to control. It is filed as functional. Further details: scale not given: the % may be the effect or the level left. The essentials:
as §3

Data set [10] deals with Rattus norvegicus. The data set can be described thus: Anti-inflammatory activity in rat assessed as reduction in carrageenan-induced paw edema at 25 mg/kg, po measured after 5 hrs by plethysmographic method relative to control. It is filed as functional. Further details: scale not given: the % may be the effect or the level left. The method in brief: as §2
Data set [11] can be described thus: Antioxidant activity of the compound in phosphate buffer at pH 6.6 assessed as potassium ferric cyanide ion reducing activity at 2.5 umol/ml after 20 mins by spectrophotometric method relative to control. In kind it is functional. Further details: scale not given: the % may be the effect or the level left. The method in brief: as §3
Data set [12] concerns Rattus norvegicus. The data set can be described thus: Ulcerogenicity in rat model of carrageenan-induced paw edema assessed as diameter of lesion in gastric wall at 5 mg/kg, po measured after 5 hrs. In kind it is toxicity, organism-based. To be noted: in vivo. The method in brief: as §1
For data set [13], the system named is Rattus norvegicus. The experiment in a line: Anti-inflammatory activity in rat assessed as reduction in carrageenan-induced paw edema at 5 mg/kg, po measured after 5 hrs by plethysmographic method relative to control. It is filed as functional. Further details: scale not given: the % may be the effect or the level left. The method in brief:
as §2

The nature of data set [14]: Antioxidant activity of the compound in phosphate buffer at pH 6.6 assessed as potassium ferric cyanide ion reducing activity at 10 umol/ml after 20 mins by spectrophotometric method relative to control. It is filed as functional. Further details: scale not given: the % may be the effect or the level left. The method in brief: as §3
Data set [15] has as its system Rattus norvegicus. The data set can be described thus: Toxicity in rat model of carrageenan-induced paw edema assessed as behavioral changes at 5 to 75 mg/kg, po measured during compound dosing. In kind it is organism-based. To be noted: in vivo.

With `CCCCn1c(CCC)nc2cc(N)ccc21`, the Activity is 0.54 mm in [1]; 1.13 mm in data set [3]; 59.09% in data set [5]; 62.5% in data set [6]; 6.3% in data set [7]; 55.6% in data set [8]. Besides, the Activity came out at 29.9% in data set [9]; 56.82% in data set [10]; 15.4% in [11]; 0.28 mm in data set [12]; 59.09% in data set [13]; 44.8% in data set [14]. Also, in [15], the Activity result was “Non-Toxic”. The ED50 (as a rule, the midpoint of the dose-response relation) in data set [2] was found to be 5.52 mg/kg. Besides, the EC50 (as a rule, the concentration that produces a half-maximal response) in data set [4] came to 18.2 mM.

Turning to `CCCCCn1c(CCC)nc2cc(N)ccc21`, the Activity in data set [1] is 0.52 mm; in [3] it was 1.06 mm; in data set [5], 66.36%; in data set [6], 67.3%; in data set [7], 8.7%; in data set [8] it was 60.1%. Further, the Activity is 30.2% in data set [9]; 54.36% in [10]; 18.7% in data set [11]; 0.27 mm in data set [12]; 45.91% in data set [13]; 49% in [14]. Also, the Activity entry in [15] is reported as “Non-Toxic”. For the same compound, the ED50 in data set [2] was 5.47 mg/kg. Further, in data set [4], the EC50 worked out at 10.2 mM.

As for `CCCCCn1c(CCC)nc2cc([N+](=O)[O-])ccc21`, the Activity in data set [1] was found to be 0.69 mm; in data set [3] it was 1.03 mm; in data set [5], 68.18%; in data set [6], 39.8%; in data set [7], 0.4%; in data set [8] it was 20.8%. Besides, the Activity in data set [9] was found to be 5.8%; in [10], 68.18%; in data set [11], 2.1%; in [12], 0.33 mm; in data set [13], 63.64%; in data set [14], 10.7%. In data set [15], the Activity entry is on record as “Non-Toxic”. Also, the ED50 in data set [2] worked out at 4.8 mg/kg. Moreover, the EC50 in [4] is above 50 mM.

Turning to `CCCc1nc2ccccc2[nH]1`, the Activity is recorded as 0.2 mm in data set [1]; 0.42 mm in [3]; 77.27% in data set [5]; 53.18% in data set [10]; 0.1 mm in data set [12]; 0.45% in data set [13]. In addition, the Activity entry in [15] is “Non-Toxic”. The ED50 in data set [2] was determined as 5.53 mg/kg.

Consider `O=C1O[C@H]([C@@H](O)CO)C(O)=C1O` [ASCORBIC ACID], for which the EC50 in data set [4] worked out at 7.4 mM. For the same compound, the Activity in data set [6] turned out to be 69.4%; in data set [7] it was 6.8%; in [8], 65.2%; in [9], 39.8%; in data set [11], 15.5%; in data set [14] it was 60.8%.

Regarding `CCCCCCn1c(CCC)nc2cc(N)ccc21`, the Activity in [1] came to 0.52 mm; in data set [3], 1.06 mm; in data set [5], 69.13%; in data set [6], 65.9%; in data set [7], 6%; in [8], 57.1%. Besides, the Activity in data set [9] turned out to be 34.5%; in data set [10], 49.8%; in data set [11] it was 12.9%; in data set [12], 0.27 mm; in data set [13], 33.13%; in data set [14], 48%. The Activity result in [15] is reported as “Non-Toxic”. The ED50 in data set [2] was 5.16 mg/kg. In addition, the EC50 in [4] was 10.3 mM.

As for `CCCc1nc2cc([N+](=O)[O-])ccc2[nH]1`, the Activity was found to be 0.22 mm in [1]; 0.32 mm in data set [3]; 6.82% in [5]; 6.82% in [10]; 0 mm in data set [12]; 2.27% in data set [13]. Further, the Activity result in data set [15] is listed as “Non-Toxic”.
